# Assay outcomes (PubChem)
# Sampled rows, rich in hits. Any-hit rate of the full collection: about 3.5%.
# MrgX1 allo act: human MrgX1 positive allosteric modulation, primary screen. AID 588675. B-score at 10 µM. MrgX1-HEK293, Fluo-4 calcium flux, FDSS; hits give high values. Q96LB2. 310,000 compounds, 0.63% hits;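 active = plate-corrected calcium response at least 3 library SD above typical, normal starting fluorescence, not activating the receptor alone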;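 note: compound read alongside a low EC10 to EC30 dose of BAM8-22 agonist; peak minus trough fluorescence over baseline measured at the second addition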
# Target sequence (Q96LB2 whole entry, looked up): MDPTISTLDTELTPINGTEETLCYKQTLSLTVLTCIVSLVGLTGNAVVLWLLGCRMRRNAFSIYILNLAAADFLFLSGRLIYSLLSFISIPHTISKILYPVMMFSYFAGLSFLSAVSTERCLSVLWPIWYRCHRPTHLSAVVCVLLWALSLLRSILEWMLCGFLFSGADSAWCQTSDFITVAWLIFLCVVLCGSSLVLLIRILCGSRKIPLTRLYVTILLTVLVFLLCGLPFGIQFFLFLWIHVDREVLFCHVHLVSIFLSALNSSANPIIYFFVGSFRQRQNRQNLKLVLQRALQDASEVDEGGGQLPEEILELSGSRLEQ
# MrgX1 antagonist: human MrgX1 receptor antagonism, primary screen; Q96LB2; MRGX1-HEK293 calcium flux, Fluo-4, BAM8-22 antagonism; hits give low values; B-score at 10 µM; 310,000 compounds, 1.3% hits;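 active = calcium-response B-score plate-corrected more than 3 library SD below zero, starting fluorescence within 5 deviations, no agonist response on first addition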;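 note: peak minus trough fluorescence over baseline after final BAM8-22 challenge near maximal dose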
# RGS4 pot: potentiators or activators of RGS4; HEK293 M3R/inducible RGS4, carbachol calcium flux Fluo4; hits give low values; B-score at 10 µM; AID 463111; 310,000 compounds, 0.92% hits;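 active = B-score of the integrated calcium signal more than 4 SD below the library mean, with starting fluorescence not abnormally high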;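 note: negative B-score means reduced calcium response which marks RGS4 activation or potentiation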
#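 System: HEK293 FlpIn-TREx cells, stable M3R, doxycycline-inducible RGS4. Timing: overnight RGS4 induction, 30 min dye load 37 °C, 20 min compound RT. Also added: carbachol, ECmax concentration. Measured by: Fluo4 fluorescence kinetic imaging of calcium. Evaluation: integrated calcium ratio converted to B score.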
# MrgX1 agonist: agonists of human MrgX1 receptor; Q96LB2; MrgX1-HEK293 cells, Fluo-4 calcium fluorescence, agonist mode; hits give high values; B-score at 10 µM; 310,000 compounds, 0.44% hits;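 active = calcium response B-score plate-corrected fluorescence ratio at least 3 library SD, with starting fluorescence B-score inside 5 SD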
#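 Test system: HEK293 cells stably expressing human MrgX1 receptor; Input: fifteen thousand cells per well; Dosing: compound delivered in addition one of three; Schedule: overnight seeding, then 1 h dark dye loading; Technique: Fluo-4 NW calcium fluorescence; Measure: B-scored fluorescence response ratio; Controls: positive and negative controls per plate.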
# RGS4 inh: inhibitors of human RGS4. P49798. HEK293 M3R/RGS4 inducible, Fluo-4 calcium flux; hits give high values; triggered by carbachol at its EC20. B-score at 10 µM. 310,000 compounds, 0.45% hits. AID 463165;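 active = B-score, a plate-corrected calcium signal, over three deviations above library mean, with baseline fluorescence within five deviations of library mean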;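 note: RGS4 expression induced by doxycycline in cells with stable M3 receptor; B-score is computed from the integrated fluorescence ratio over baseline after carbachol; higher B-score means a larger calcium signal and so more RGS4 inhibition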
# Target sequence (P49798 whole entry, looked up): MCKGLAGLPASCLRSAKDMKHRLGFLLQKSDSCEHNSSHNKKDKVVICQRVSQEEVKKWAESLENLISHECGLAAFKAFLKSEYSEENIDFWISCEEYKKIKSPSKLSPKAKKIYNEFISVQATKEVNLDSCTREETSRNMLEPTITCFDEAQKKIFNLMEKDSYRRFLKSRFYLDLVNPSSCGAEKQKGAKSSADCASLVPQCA
# MrgX1 ant reconf: human MrgX1 receptor antagonism, re-confirmation screen | shares compounds with MrgX1 antagonist | MrgX1-HEK293, BAM8-22 calcium flux, Fluo-4; hits give low values | remaining BAM8-22 calcium response % of control (hits give low values), % at 10 µM | 2,300 compounds, 19% hits | AID 602420;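 active = remaining agonist calcium response no higher than 100% minus 3 SD of agonist-only control wells, with starting fluorescence near control levels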;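 note: agonist BAM8-22 given at a near maximal EC90 to ECmax level; peak minus minimum fluorescence divided by baseline after agonist addition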
# HEK293 Ca flux: MrgX1 antagonist counter-screen hit in parental HEK293 cells | shares compounds with MrgX1 antagonist | Fluo-4 calcium fluorescence, FDSS | fluorescence ratio F(max-min)/F0 at 10 µM | 4,000 compounds, 2% hits | AID 624111;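 active = duplicate-averaged calcium fluorescence ratio at least three times the standard deviation of buffer wells, a nonspecific response in parental cells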
# HEK293 Ca counter: MrgX1 allosteric activator counter-screen hit in parental HEK293 cells; 4,000 compounds, 0.4% hits; parental HEK293 calcium flux, Fluo-4 fluorescence ratio; hits give high values; shares compounds with MrgX1 antagonist; fluorescence ratio F(max-min)/F0 at 10 µM;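 active = calcium fluorescence ratio, averaged over duplicates, at least 3 SD of the buffer-well ratio, meaning a nonspecific response in receptor-free cells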;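 note: untransfected parental HEK293 lacking MrgX1 used as counterscreen for MrgX1 allosteric activators; fluorescence change taken during the second addition on a kinetic imager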
# HEK293 Ca cntr2: MrgX1 activator counter-screen hit in parental HEK293 cells; shares compounds with MrgX1 antagonist; Fluo-4 calcium fluorescence (FDSS); hits give high values; fluorescence ratio F(max-min)/F0 at 10 µM; 4,000 compounds, 8.7% hits;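 active = calcium fluorescence ratio at least three times the spread of buffer wells, meaning a non-specific response in parental cells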
# * = called active by the depositor; i = inactive; / = no result given; ! = repeats disagree.
SMILES,MrgX1 allo act,MrgX1 antagonist,RGS4 pot,MrgX1 agonist,RGS4 inh,MrgX1 ant reconf,HEK293 Ca flux,HEK293 Ca counter,HEK293 Ca cntr2
CC(=O)NCCc1nc2cc(NC(=O)COc3ccc(C)cc3)ccc2n1C,i,-6.7*,i,i,i,i,i,i,i
CCN1/C(=C/c2ccc3ccccc3[n+]2CC)C=Cc2ccccc21,i,-13*,-9.2*,i,i,i,/,/,/
CSc1nc2ccc(NC(=O)C3CCCO3)cc2s1 (stereo not drawn),i,-6.8*,i,i,i,i,i,i,i
COCCNc1ccc(S(=O)(=O)N2CCCC2)cn1,i,-5*,i,i,i,i,i,i,i
Cc1c(Cl)cccc1NC(=O)COC(=O)c1c2c(nc3ccccc13)CCN(Cc1ccccc1)C2,i,i,i,i,i,/,/,/,/
Cc1ccc(NS(=O)(=O)c2ccc(OCC(N)=O)cc2)cc1,i,-9.4*,i,i,i,i,i,i,i
COc1cccc(NC(=O)CNC(=O)c2ccc(F)cc2)c1,i,i,/,i,/,/,/,/,/
COc1ccc(-c2nc(/C=C3\C(C)=Nc4ccccc43)c(O)o2)cc1,i,-4.8*,i,i,i,59%*,i,i,i
O=C(CCC(=O)c1ccccc1)NC1CCCN(Cc2ccccc2F)C1 (stereo not drawn),i,i,i,i,i,/,/,/,/
COc1ccc(N2CCN(C3CCN(S(=O)(=O)c4ccc(F)cc4)CC3)CC2)cc1,i,i,i,i,i,/,/,/,/
OCCNc1nc(Nc2ccc(Br)cc2)nc2ccccc12,i,-6.9*,i,i,i,73%*,i,i,i
Cc1ccccc1OCC(=O)NS(=O)(=O)c1ccc(Cl)cc1,i,-9.2*,i,i,i,83%*,i,i,i
CN(CC(=O)Nc1ccc(Cl)cc1)C(=O)CCc1c[nH]c2ccccc12,i,i,i,i,i,/,/,/,/
O=C(c1ccccc1)c1c(O)nc(-c2ccccc2)n(-c2ccccc2)c1=O,i,-8*,i,i,i,i,i,i,i
COc1ccc(N2C(=O)CC(Sc3nc4ccccc4s3)C2=O)cc1 (stereo not drawn),i,i,i,i,i,/,/,/,/
COc1ccc(C2CC(c3ccccc3)Nc3nc(NC(=O)c4ccco4)nn32)cc1 (stereo not drawn),i,i,i,i,i,/,/,/,/
COc1ccc(OC)c(S(=O)(=O)Nc2ccc(OCC(=O)O)cc2)c1,i,i,i,i,i,/,/,/,/
Cc1cccc(Oc2ccc3c(c2)cc(C(=O)O)n3C)c1,i,i,i,i,i,/,/,/,/
Cc1nc2cc(-c3cccs3)[nH]n2c(=O)c1C,i,-5.2*,i,i,i,i,i,i,i
NC(=O)C1CCN(c2cc(Cl)nc(N)n2)CC1,i,i,i,i,i,/,/,/,/
O=C(CCCCCN1C(=O)c2ccccc2C1=O)Oc1ccc2c3c(c(=O)oc2c1)CCC3,i,i,i,i,i,/,/,/,/
CCN(CC(=O)Nc1c(F)cccc1F)C(=O)C1CCN(c2ncnc3sc(C)c(C)c23)CC1,i,-8.2*,i,i,i,i,i,i,i
O=C(O)c1ccccc1SCC(=O)N1c2ccccc2Sc2ccccc21,i,i,i,i,i,/,/,/,/
Cc1cc(C2N=C(N)Nc3nc4ccccc4n32)c(C)n1-c1ccccc1Cl (stereo not drawn),i,-5.5*,i,i,i,i,i,i,i
CC1=CC(C)(C)N2C(=O)C3(C(C#N)=C(N)OC4=C3C(=O)CCC4)c3c(C)c(C)cc1c32 (stereo not drawn),i,i,i,i,i,/,/,/,/
CCc1ccccc1Oc1ccc(S(=O)(=O)N2CCN(C)CC2)cn1,i,i,i,i,i,/,/,/,/
